ChEMBL document CHEMBL1759850, “Design, synthesis, and biological evaluation of novel γ-carboline ketones as anticancer agents” (Eur J Med Chem, 2011)

Legend:
HCT-116 = assay: Cytotoxicity against human HCT116 cells after 48 hrs by MTT assay; format: functional, cell-based; conditions: HCT-116, 48 h
Method in brief: (§1)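 Cells were exposed to drug for 48 h, then given MTT in RPMI-1640 for a further 4 h at 37 °C. Formazan was dissolved in DMSO and absorbance read at 570 nm after 5 min. Each assay was run in triplicate in three independent experiments. IC50 (50% inhibition of viability) was computed by dose-effect analysis.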

K562 [1] = assay: Cytotoxicity against human multidrug-resistant K562 cells after 48 hrs by MTT assay; format: functional, cell-based; conditions: K562, 48 h; method in brief: as §1
A549 [2] = assay: Cytotoxicity against human A549 cells after 48 hrs by MTT assay; format: functional, cell-based; conditions: A549, 48 h; method in brief: as §1
[3] = Cytotoxicity against human SGC cells after 48 hrs by MTT assay; format: functional, cell-based; method in brief: as §1
K562 [4] = assay: Cytotoxicity against human K562 cells after 48 hrs by MTT assay; format: functional, cell-based; conditions: K562, 48 h; method in brief: as §1
MCF7 = assay: Cytotoxicity against human MCF7 cells after 48 hrs by MTT assay; format: functional, cell-based; conditions: MCF7, 48 h; method in brief: as §1
Tubulin [5] = assay: Inhibition of tubulin polymerization in human K562 cells by fluorometric analysis
Method in brief: (§2)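 Tubulin polymerization was run at 37 °C in 80 mM PIPES (pH 6.9) with 20% glycerol, 1 mM GTP, 2.0 mM MgCl2 and 0.5 mM EGTA. It was followed kinetically on a fluorescence plate reader.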

A549 [6] = assay: Cell cycle arrest in human A549 cells assessed as accumulation at G0/G1 phase at 2 uM after 48 hrs by flow cytometric analysis; format: functional
Method in brief: (§3)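 A549 cells in exponential growth were treated for 48 h, washed twice in PBS and fixed in 75% ethanol. They were then incubated for 0.5 h at 37 °C and stained with propidium iodide for 15 min. DNA content was read on a FACSCalibur flow cytometer.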

Tubulin [7] = assay: Inhibition of tubulin polymerization in human MCF7 cells by fluorometric analysis; method in brief: as §2
A549 [8] = assay: Cell cycle arrest in human A549 cells assessed as accumulation at S phase at 2 uM after 48 hrs by flow cytometric analysis; format: functional; method in brief: as §3
A549 [9] = assay: Cell cycle arrest in human A549 cells assessed as accumulation at G2/M phase at 2 uM after 48 hrs by flow cytometric analysis; format: functional; method in brief: as §3

With `CCn1c2ccc(C(=O)c3ccc(Br)cc3)cc2c2c[n+](CC)ccc21` the IC50 (HCT-116) was over 100 µM, the IC50 (K562 [1]) was over 100 µM and the IC50 (A549 [2]) was over 100 µM. It also gave an IC50 [3] of over 100 µM, an IC50 (K562 [4]) of over 100 µM and an IC50 (MCF7) of 56 µM.
Work on `Cn1c2ccncc2c2cc(C(=O)c3ccccc3)ccc21` yielded an IC50 (K562 [4]) of 4.82 µM.
With `CCn1c2ccncc2c2cc(C(=O)c3ccccc3)ccc21` the IC50 (HCT-116) was 8.63 µM, the IC50 (K562 [1]) was 9.09 µM and the IC50 (A549 [2]) was 23.2 µM. For the same molecule, the IC50 [3] was 11.8 µM, the IC50 (K562 [4]) was 4.96 µM and the IC50 (MCF7) was 8.36 µM.
Molecule `CC(C)n1c2ccncc2c2cc(C(=O)c3ccccc3)ccc21` has an IC50 (K562 [4]) of 6.46 µM.
With `CCn1c2ccncc2c2cc(C(=O)c3ccc(OC)cc3)ccc21` the IC50 (HCT-116) was 70.2 µM, the IC50 (K562 [1]) was 2.09 µM and the IC50 (A549 [2]) was 20.5 µM. It also gave an IC50 [3] of 17.8 µM, an IC50 (K562 [4]) of 6.39 µM and an IC50 (MCF7) of 3.85 µM.
In the case of `CCn1c2ccncc2c2cc(C(=O)c3cccc(OC)c3)ccc21`, the IC50 (HCT-116) is reported as 34.3 µM, the IC50 (K562 [1]) is reported as 1.57 µM and the IC50 (A549 [2]) is reported as 21.4 µM. The IC50 [3] was 18.7 µM, the IC50 (K562 [4]) was 6.42 µM and the IC50 (MCF7) was 9.99 µM.
`CCn1c2ccncc2c2cc(C(=O)c3ccc(S(C)(=O)=O)cc3)ccc21` showed an IC50 (HCT-116) of 37.8 µM, an IC50 (K562 [1]) of 0.66 µM and an IC50 (Tubulin [5]) of 4.3 µM. For the same molecule, the IC50 (A549 [2]) was 24.2 µM, the IC50 [3] was 24.9 µM and the Activity (A549 [6]) was 10.29%. For the same molecule, the IC50 (K562 [4]) was 5.26 µM, the IC50 (Tubulin [7]) was 4.3 µM and the Activity (A549 [8]) was 26.59%. It also gave an IC50 (MCF7) of 3.28 µM and an Activity (A549 [9]) of 63.12%.
`CCn1c2ccncc2c2cc(C(=O)c3ccc(Cl)cc3)ccc21` gave an IC50 (HCT-116) of 62.6 µM, an IC50 (K562 [1]) of 1.58 µM and an IC50 (A549 [2]) of 27.2 µM. For the same molecule, the IC50 [3] was 62.5 µM, the IC50 (K562 [4]) was 4.69 µM and the IC50 (MCF7) was 30.6 µM.
Molecule `CCn1c2ccncc2c2cc(C(=O)c3ccccc3Cl)ccc21` has an IC50 (HCT-116) of 42.3 µM, an IC50 (K562 [1]) of 7.08 µM and an IC50 (A549 [2]) of 41.4 µM. For the same molecule, the IC50 [3] was 38.6 µM, the IC50 (K562 [4]) was 13.7 µM and the IC50 (MCF7) was 21 µM.
Molecule `CCn1c2ccncc2c2cc(C(=O)c3ccc(Br)cc3)ccc21` has an IC50 (HCT-116) of 24.3 µM, an IC50 (K562 [1]) of 1.58 µM and an IC50 (A549 [2]) of 35.1 µM. It also gave an IC50 [3] of 34 µM, an IC50 (K562 [4]) of 2.11 µM and an IC50 (MCF7) of over 100 µM.
`CCn1c2ccncc2c2cc(C(=O)c3ccccc3F)ccc21` gave an IC50 (HCT-116) of 35.9 µM, an IC50 (K562 [1]) of 1.45 µM and an IC50 (A549 [2]) of 46.8 µM. The IC50 [3] was 35.6 µM, the IC50 (K562 [4]) was 12.2 µM and the IC50 (MCF7) was 4.74 µM.
For `CCn1c2ccncc2c2cc(C(=O)c3ccc([N+](=O)[O-])cc3)ccc21`, the IC50 (HCT-116) was 59.2 µM, the IC50 (K562 [1]) was 3.68 µM and the IC50 (A549 [2]) was 29.1 µM. For the same molecule, the IC50 [3] was over 100 µM, the IC50 (K562 [4]) was 16.8 µM and the IC50 (MCF7) was 3.21 µM.
With `CCn1c2ccncc2c2cc(C(=O)c3ccc(N)cc3)ccc21` the IC50 (HCT-116) was 40.6 µM, the IC50 (K562 [1]) was 23.3 µM and the IC50 (A549 [2]) was 49.3 µM. For the same molecule, the IC50 [3] was over 100 µM, the IC50 (K562 [4]) was 13.4 µM and the IC50 (MCF7) was 5.04 µM.
`CCn1c2ccc(C(=O)c3ccccc3)cc2c2c[n+](CC)ccc21` showed an IC50 (HCT-116) of over 100 µM, an IC50 (K562 [1]) of over 100 µM and an IC50 (A549 [2]) of over 100 µM. The IC50 [3] was over 100 µM, the IC50 (K562 [4]) was over 100 µM and the IC50 (MCF7) was 12 µM.
